# CHO parental Ca – counter-screen for OX1R antagonists: effect in parental CHO cells; parental CHO-K1, ATP-induced calcium, Fluo-8 fluorescence; AID 463079; 330,000 tested, 0.63% active; inhibition, % at 5.6 µM;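 active means inhibition above that plate's mean sample inhibition plus 3 SD, cut at about 26% in these data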
#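 Test system: untransfected parental CHO cell line; also added: ATP stimulus; dosing: 5.6 µM, single dose; signal: calcium-sensitive Fluo-8 fluorescence; measure: percent inhibition of ATP-evoked calcium rise, normalized to controls; benchmarks: low control ATP plus DMSO, high control DMSO only; replication: one well per compound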
# GalR3 antagonist – antagonists of human GalR3. O60755. HEK293 GalR3-CNG cAMP membrane potential fluorescence; galR3 body fused to GalR1 C-terminus. inhibition, % at 3 µM. 360,000 tested, 0.44% active. AID 651719;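 active means inhibition above the screen-wide average plus 3 SD, cut at about 13% in these data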;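 further: forskolin and galanin both at EC90 stimulate the cells; cAMP rise reported by CNG channel membrane potential dye signal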
# Target sequence (O60755 1-299 limits assumed): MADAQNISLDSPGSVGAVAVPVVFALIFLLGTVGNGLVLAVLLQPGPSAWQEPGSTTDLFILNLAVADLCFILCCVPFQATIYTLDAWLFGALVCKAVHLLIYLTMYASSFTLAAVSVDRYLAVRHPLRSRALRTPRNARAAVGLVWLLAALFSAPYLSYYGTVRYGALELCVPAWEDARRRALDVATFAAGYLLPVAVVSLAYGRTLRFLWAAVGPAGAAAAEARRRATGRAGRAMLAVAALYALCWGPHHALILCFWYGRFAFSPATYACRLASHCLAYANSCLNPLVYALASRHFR
# OX1R antag-1 – antagonists of human orexin 1 receptor; inhibition, % at 5 µM; O43613; 330,000 tested, 0.43% active; AID 434989; CHO/OX1R cells, Fluo-8 calcium fluorescence, orexin A;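 active means inhibition above its plate's threshold, mean inhibition of all tested compounds on the plate plus 3 SD, cut at about 37% in these data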
# OX1R antag-2 – OX1R (human) antagonism | inhibition, % at 6.6 µM | OX1R-expressing cells, FRET antagonist read-out | AID 485270 | 330,000 tested, 1.8% active; in the data active means inhibition mostly above about 38%, no sharp cut-off; inactive means mostly below about 40%
# GPR7 antagonist – blocks human GPR7 receptor signaling. P48145. GPR7-expressing cells, fluorescence antagonist assay. inhibition, % at 4.4 µM. 290,000 tested, 1.1% active; in the data active means inhibition above about 16%, passing the limit was not always enough;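 further: cells stimulated with the agonist NPW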
# Target sequence (P48145 whole entry, looked up): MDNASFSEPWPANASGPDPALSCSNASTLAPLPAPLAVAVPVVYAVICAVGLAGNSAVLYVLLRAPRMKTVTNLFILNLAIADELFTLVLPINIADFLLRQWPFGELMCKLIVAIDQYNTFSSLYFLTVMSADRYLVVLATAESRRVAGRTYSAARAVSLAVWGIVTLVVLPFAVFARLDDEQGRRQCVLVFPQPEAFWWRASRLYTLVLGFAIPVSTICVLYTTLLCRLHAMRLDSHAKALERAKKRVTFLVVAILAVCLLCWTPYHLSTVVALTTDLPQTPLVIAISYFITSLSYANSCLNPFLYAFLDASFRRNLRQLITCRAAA
# GPR7 antag conf – human GPR7 antagonism, confirmation assay; shares compounds with GPR7 antagonist; GPR7-expressing cells, calcium fluorescence antagonist mode; inhibition, % at 4.4 µM; 2,400 tested, 52% active; in the data active means inhibition above about 24%;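 further: stimulated with the GPR7 agonist NPW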
# MCHR1 antagonist – MCHR1 (human) antagonism in GPR7 counter-screen; 2,400 tested, 62% active; MCHR1-expressing cells, fluorescence antagonist assay; inhibition, % at 4.4 µM; shares compounds with GPR7 antagonist; in the data active means inhibition above about 22%
# Hits are given with their value; n = inactive; x = not tested or not shown. The list is not random: actives were taken first. Their share in the collection is about 3.1%.
SMILES,CHO parental Ca,GalR3 antagonist,OX1R antag-1,OX1R antag-2,GPR7 antagonist,GPR7 antag conf,MCHR1 antagonist
COCCNC(=S)N(CCc1c(C)[nH]c2ccc(Cl)cc12)Cc1cccs1,n,n,n,n,n,x,x
O=C(Nc1ccccc1)Nc1cc(Cl)cc(Cl)c1,54,n,65,84,38,38,60
CSc1ccc(CNC(=O)C2(C)CCN2C(C)C)cc1 (stereo not drawn),x,n,x,x,x,x,x
COc1cccc(CN(C)C(=O)[C@@H](Cc2ccccc2)NC(=O)[C@H]2O[C@@H](n3ccc(=O)[nH]c3=O)[C@H](O)[C@@H]2O)c1,x,n,x,x,x,x,x
O=C(Cc1n[nH]c(=O)c2ccccc12)N1CCN(c2ccc(F)cc2)CC1,n,n,n,n,22,n,n
O=C(NCc1ccccc1)c1cc(C2CCCN(C(=O)C3CCCCC3)C2)on1 (stereo not drawn),x,n,x,x,x,x,x
Cc1cc(OCCCC(=O)Nc2cccc(-n3cnnn3)c2)ccc1Cl,n,n,n,n,29.1,47.5,81.7
CC1(C)Oc2c(ccc(O)c2CN2CCOCC2)C2=C1CCCC2,x,n,x,x,x,x,x
COC(=O)[C@]12C[C@H](CC(=O)NCC34CC5CC(CC(C5)C3)C4)C(=O)N(Cc3ccccc3)C1=C[C@H](C1CCCC1)O[C@@H]2C,x,n,x,x,x,x,x
O=C(Nc1nc(-c2cccs2)cs1)c1cc2ccccc2oc1=O,x,x,x,x,n,x,x
O=c1cc2c(nn1Cc1ccc(F)cc1)-c1ccccc1CC2,n,n,n,n,35,n,n
COc1cccc(C(=O)N[C@H](C(=O)N2CCC[C@H]2C(=O)NC2CCCC2)c2ccccc2)c1,x,n,x,x,x,x,x
Cc1c(NC(=O)c2cc(-n3cnnc3)ccc2Cl)cccc1-c1nc2ccccc2s1,n,n,n,n,n,x,x
CCOc1ccc(N2CC(C(=O)Nc3ccccn3)CC2=O)cc1 (stereo not drawn),n,n,n,n,n,x,x
CC(C)n1nnnc1C1c2ccccc2C(=O)N1Cc1ccccc1 (stereo not drawn),x,n,x,x,x,x,x
CCCSc1nsc(NC(=O)Nc2ccc(F)cc2F)n1,n,n,n,n,n,x,x
CCOC(=O)CSc1nc2c(sc(=S)n2Cc2ccco2)c(=O)n1-c1ccccc1,n,n,n,n,22,n,45
CN1CCN(c2ccccc2NC(=O)COc2ccccc2)CC1,n,n,n,n,22,n,n
COc1ccccc1CNS(=O)(=O)c1ccc(Cl)s1,n,n,n,n,23,n,n
Cc1cc(O)cc(=O)n1-c1cccc(C(F)(F)F)c1,x,n,x,x,x,x,x
C=C1CCc2c([nH]c3ccc(OCC(C)C)cc23)C1=O,x,n,x,x,56.5,91.3,97.5
COc1cc(C(=S)N2CCOCC2)ccc1OC(=O)c1ccc(Br)cc1,x,n,x,x,42,66,81
CN(CC(=O)Nc1ccccc1Br)C(=O)c1cc(Cl)nc2ccccc12,n,n,n,n,x,x,x
COc1cc(C#N)c(NC(=S)N2CCN(C(=O)c3ccco3)CC2)cc1OC,x,n,x,x,x,x,x
Cc1cc(C)c(S(=O)(=O)N(C)CC(=O)NCc2ccncc2)c(C)c1,n,n,n,n,27,n,n
SMILES,CHO parental Ca,GalR3 antagonist,OX1R antag-1,OX1R antag-2,GPR7 antagonist,GPR7 antag conf,MCHR1 antagonist
CC1CC(C)CN(CCCNC(=O)C2CCCN(c3ncnc4c3nc3n4CCCCC3)C2)C1 (stereo not drawn),n,n,n,n,28,n,n
Cc1cccc(N/C(N)=N/c2nc(C)cc(C)n2)c1,n,n,n,n,28,39,54
CC(NCCC(Cc1ccccc1)c1ccco1)c1ccccc1 (stereo not drawn),n,n,n,n,24,41,50
Brc1ccccc1C1Cc2nnccc2CN1 (stereo not drawn),x,n,x,x,x,x,x
COc1cc(/C=C(\C#N)C(=O)Nc2ccc(C(=O)O)cc2)ccc1OC(=O)c1cccc(F)c1,n,n,n,n,31,34,n
Cn1c(SCC(=O)NCc2ccc3c(c2)OCO3)nnc1-c1cccs1,n,n,n,n,n,x,x
CCOC(=O)C(=O)N(C)c1c(CC)nc2c(OCc3ccc(OC)cc3)cccn12,x,n,x,x,x,x,x
CC(O)(c1cccnc1)c1nc(-c2cccc(C(F)(F)F)c2)cs1 (stereo not drawn),x,n,x,x,x,x,x
C[C@@H]1ON(C)[C@H]2C[C@H]3c4[nH]c5cccc(-c6ccc7c(c6)OCO7)c5c4CCN3C(=O)[C@@H]12,x,n,x,x,x,x,x
CCc1ccc2[nH]c(=O)c(C(c3nnnn3Cc3ccc(OC)cc3)N3CCOCC3)cc2c1 (stereo not drawn),n,n,n,n,29,n,n
CCc1ccccc1NC(=O)CN1C(=O)C2CCCN2c2ncc(Cl)cc21 (stereo not drawn),n,n,n,n,38,34,n
Cc1ccc(OCC(O)Cn2c(=N)n(Cc3ccccc3)c3ccccc32)cc1 (stereo not drawn),n,n,n,n,33,37,61
Cc1cc2cc(CNC(=S)Nc3ccc(OC(F)F)cc3)ccc2n1C,n,n,n,n,50,n,51
O=C(c1cccc(Cl)c1)N1CCN(C2CCCCC2)CC1,n,n,n,n,50,n,n
Cc1cccc(OCC(O)Cn2c(=N)n(CCN3CCCCC3)c3ccccc32)c1 (stereo not drawn),n,n,n,n,38,45,40
O=C(Nc1ccc(Nc2ccccc2)cc1)c1ccc(Cl)c([N+](=O)[O-])c1,n,n,n,n,n,x,x
CCCCN(C(=O)c1ccc(N(C)S(=O)(=O)c2ccc(C)cc2)cc1)c1c(N)n(CC(C)C)c(=O)[nH]c1=O,x,n,x,x,x,x,x
COc1ccc(OC)c(CCNC(=O)c2ccc3c(c2)N(Cc2ccc(F)cc2)CCS3)c1,n,x,n,n,n,x,x
CCOc1ccc(N2CC(C(=O)Nc3ccncc3)CC2=O)cc1 (stereo not drawn),n,n,n,n,25,n,n
O=C(c1cc(-c2ccc(F)cc2)on1)N1CCCCCC1,n,n,n,n,36,n,26
O=C(c1ccccc1)N1CCC2CCN(S(=O)(=O)c3ccccc3)CC21 (stereo not drawn),x,n,x,x,x,x,x
O=C(Nc1ccc(Cl)c(Cl)c1)c1ccncc1,n,n,n,n,n,x,x
Fc1ccc2nc(Nc3nc4c(F)cc(F)cc4s3)sc2c1,n,n,n,n,n,x,x
O=C1CCCN2N=C(SCC(=O)N3N=C(c4ccc(Br)cc4)CC3c3ccc(F)cc3)SC2=N1 (stereo not drawn),n,n,n,n,22,n,n
N#CC1c2ccccc2C=CN1C(=O)N(c1ccccc1)c1ccccc1 (stereo not drawn),x,n,x,x,x,x,x

# Screens from PubChem BioAssay.
